Columns and labels:
BCRP [1] = test: Apparent permeability from basolateral to apical side of BCRP knockdown human Caco2 cells at 10 uM up to 120 mins by reverse-phase liquid chromatography with triple-quadrupole tandem mass spectrometry analysis; assay type: ADME, cell-based, Caco-2
Procedure, shortened: (§1)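 Knockdown verified by real-time PCR. Cells grown 3 weeks on collagen-coated polycarbonate Transwells. Bidirectional transport of 10 µM compound in HBSSg pH 7.4, with atenolol and propranolol co-dosed. Receiver sampled at 30–120 min, analysed by LC-MS/MS. Mean ± S.D., n = 3.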

P-gp [2] = test: Apparent permeability from basolateral to apical side of P-gp knockdown human Caco2 cells at 10 uM up to 120 mins by reverse-phase liquid chromatography with triple-quadrupole tandem mass spectrometry analysis; assay type: ADME, cell-based, Caco-2; procedure, shortened: as §1
MRP2 [3] = test: Efflux ratio of permeability from […] side in MRP2 knockdown human Caco2 cells at 10 uM up to 120 mins by reverse-phase liquid chromatography with triple-quadrupole tandem mass spectrometry analysis; assay type: ADME, cell-based, Caco-2
Procedure, shortened: (§2)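 Caco-2 cells stably carrying lentiviral shRNA against MRP2 or non-targeting shRNA (vector control), kept under 10 µg/mL puromycin, knockdown confirmed by real-time PCR. Cells seeded at 60,000 cells/cm2 on collagen-coated polycarbonate Transwell membranes and grown 3 weeks. HBSS with 10 mM HEPES, 15 mM glucose, pH 7.4. Substrate at 10 µM, dosed apical or basolateral. Receiver sampled at 30, 60, 90, 120 min. Quantified by LC-MS/MS. Papp = VR/(A×C0)×dC/dt.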

[4] = Efflux ratio of permeability from […] side in BCRP knockdown human Caco2 cells at 10 uM up to 120 mins by reverse-phase liquid chromatography with triple-quadrupole tandem mass spectrometry analysis; assay type: ADME, cell-based; conditions: caco-2, 2 h
Procedure, shortened: as §1, with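 “Caco-2 (CRL-2102) stably transduced with lentiviral shRNA against P-gp, BCRP or MRP2, or non-targeting shRNA vector control, kept under 10 µg/mL puromycin. Knockdown” for “Knockdown”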

[5] = Efflux ratio of permeability from […] side in MRP2 knockdown human Caco2 cells at 10 uM up to 120 mins by reverse-phase liquid chromatography with triple-quadrupole tandem mass spectrometry analysis relative to vector transfected cells; assay type: ADME, cell-based; conditions: caco-2, 2 h; procedure, shortened: as §2
[6] = Efflux ratio of permeability from […] side in P-gp knockdown human Caco2 cells at 10 uM up to 120 mins by reverse-phase liquid chromatography with triple-quadrupole tandem mass spectrometry analysis; assay type: ADME, cell-based; conditions: caco-2, 2 h
Procedure, shortened: as §1, with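 “Caco-2 (CRL-2102) stably transduced with lentiviral shRNA against P-gp, BCRP or MRP2, or non-targeting shRNA vector control, kept under 10 µg/mL puromycin. Knockdown” for “Knockdown”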

[7] = Apparent permeability from apical to basolateral side of vector transfected human Caco2 cells at 10 uM up to 120 mins by reverse-phase liquid chromatography with triple-quadrupole tandem mass spectrometry analysis; assay type: ADME, cell-based; conditions: Caco-2; procedure, shortened: as §2
BCRP [8] = test: Apparent permeability from apical to basolateral side of BCRP knockdown human Caco2 cells at 10 uM up to 120 mins by reverse-phase liquid chromatography with triple-quadrupole tandem mass spectrometry analysis; assay type: ADME, cell-based, Caco-2
Procedure, shortened: as §1, with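 “Caco-2 (CRL-2102) stably transduced with lentiviral shRNA against P-gp, BCRP or MRP2, or non-targeting shRNA vector control, kept under 10 µg/mL puromycin. Knockdown” for “Knockdown”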

P-gp [9] = test: Apparent permeability from apical to basolateral side of P-gp knockdown human Caco2 cells at 10 uM up to 120 mins by reverse-phase liquid chromatography with triple-quadrupole tandem mass spectrometry analysis; assay type: ADME, cell-based, Caco-2
Procedure, shortened: as §1, with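 “Caco-2 (CRL-2102) stably transduced with lentiviral shRNA against P-gp, BCRP or MRP2, or non-targeting shRNA vector control, kept under 10 µg/mL puromycin. Knockdown” for “Knockdown”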

MRP2 [10] = test: Apparent permeability from basolateral to apical side of MRP2 knockdown human Caco2 cells at 10 uM up to 120 mins by reverse-phase liquid chromatography with triple-quadrupole tandem mass spectrometry analysis; assay type: ADME, cell-based, Caco-2; procedure, shortened: as §1
[11] = Apparent permeability from basolateral to apical side of vector transfected human Caco2 cells at 10 uM up to 120 mins by reverse-phase liquid chromatography with triple-quadrupole tandem mass spectrometry analysis; assay type: ADME, cell-based; conditions: Caco-2; procedure, shortened: as §1
[12] = Efflux ratio of permeability from […] side in BCRP knockdown human Caco2 cells at 10 uM up to 120 mins by reverse-phase liquid chromatography with triple-quadrupole tandem mass spectrometry analysis relative to vector transfected cells; assay type: ADME, cell-based; conditions: caco-2, 2 h
Procedure, shortened: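 Efflux ratio (B-A over A-B Papp) measured in shRNA knockdown Caco-2 monolayers and in non-targeting vector-control monolayers, both under puromycin selection. 10 µM compound in HBSSg pH 7.4. Receiver sampled 30–120 min, LC-MS/MS. Each knockdown ratio is expressed as a percentage of the vector-control ratio.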

MRP2 [13] = test: Apparent permeability from apical to basolateral side of MRP2 knockdown human Caco2 cells at 10 uM up to 120 mins by reverse-phase liquid chromatography with triple-quadrupole tandem mass spectrometry analysis; assay type: ADME, cell-based, Caco-2; procedure, shortened: as §2
[14] = Apparent permeability of the compound in P-gp knockdown human Caco2 cells at 10 uM up to 120 mins by reverse-phase liquid chromatography with triple-quadrupole tandem mass spectrometry analysis; assay type: ADME, cell-based; conditions: caco-2, 2 h
[15] = Apparent permeability of the compound in BCRP knockdown human Caco2 cells at 10 uM up to 120 mins by reverse-phase liquid chromatography with triple-quadrupole tandem mass spectrometry analysis; assay type: ADME, cell-based; conditions: caco-2, 2 h
[16] = Apparent permeability of the compound in MRP2 knockdown human Caco2 cells at 10 uM up to 120 mins by reverse-phase liquid chromatography with triple-quadrupole tandem mass spectrometry analysis; assay type: ADME, cell-based; conditions: caco-2, 2 h
[17] = Apparent permeability of the compound in vector transfected human Caco2 cells at 10 uM up to 120 mins by reverse-phase liquid chromatography with triple-quadrupole tandem mass spectrometry analysis; assay type: ADME, cell-based; conditions: caco-2, 2 h
[18] = Apparent permeability from basolateral to apical side of human Caco2 cells up to 120 mins by Michaelis-Menten equation analysis; assay type: ADME, cell-based, Caco-2

| Compound | Papp B→A at 2 h, 10 µM (BCRP [1]) | Papp B→A at 2 h, 10 µM (P-gp [2]) | efflux ratio at 2 h, 10 µM (MRP2 [3]) | Ratio [4] | Ratio [5] | Ratio [6] | Papp A→B at 2 h, 10 µM [7] | Papp A→B at 2 h, 10 µM (BCRP [8]) | Papp A→B at 2 h, 10 µM (P-gp [9]) | Papp B→A at 2 h, 10 µM (MRP2 [10]) | Papp B→A at 2 h, 10 µM [11] | Ratio [12] | Papp A→B at 2 h, 10 µM (MRP2 [13]) | Papp [14] | Papp [15] | Papp [16] | Papp [17] | Km at 2 h ([18]; Caco-2) | Vmax ([18]; caco-2, 2 h) |
| --- | --- | --- | --- | --- | --- | --- | --- | --- | --- | --- | --- | --- | --- | --- | --- | --- | --- | --- | --- |
| C[C@H]1O[C@@H](O[C@H]2[C@@H](O)C[C@H](O[C@H]3[C@@H](O)C[C@H](O[C@H]4CC[C@@]5(C)[C@H](CC[C@@H]6[C@@H]5C[C@@H](O)[C@]5(C)[C@@H](C7=CC(=O)OC7)CC[C@]65O)C4)O[C@@H]3C)O[C@@H]2C)C[C@H](O)[C@@H]1O [DIGOXIN] | 9.46 ×10⁻⁶ cm/s | 11.8 ×10⁻⁶ cm/s | 21.4 | 17.7 | 121% | 7.4 | 1.14 ×10⁻⁶ cm/s | 0.54 ×10⁻⁶ cm/s | 1.59 ×10⁻⁶ cm/s | 19 ×10⁻⁶ cm/s | 20.1 ×10⁻⁶ cm/s | 100% | – | – | – | – | – | – | – |
| C[C@]12CC[C@@H]3c4ccc(OS(=O)(=O)O)cc4CC[C@H]3[C@@H]1CCC2=O [ESTRONE SULFURIC ACID] | 10.5 ×10⁻⁶ cm/s | 22.9 ×10⁻⁶ cm/s | 62.2 | 10.2 | 128% | 43.6 | 0.57 ×10⁻⁶ cm/s | 1.03 ×10⁻⁶ cm/s | 0.52 ×10⁻⁶ cm/s | 33.5 ×10⁻⁶ cm/s | 27.2 ×10⁻⁶ cm/s | 21% | 0.54 ×10⁻⁶ cm/s | – | – | – | – | – | – |
| CC(C)n1c(/C=C/C(O)CC(O)CC(=O)[O-])c(-c2ccc(F)cc2)c2ccccc21.[Na+] (racemic) [FLUVASTATIN SODIUM] | 57.3 ×10⁻⁶ cm/s | 25.3 ×10⁻⁶ cm/s | – | – | – | – | – | – | – | 48.2 ×10⁻⁶ cm/s | 96.1 ×10⁻⁶ cm/s | – | – | impermeable | impermeable | impermeable | permeable | – | – |
| CC(C)c1nc(N(C)S(C)(=O)=O)nc(-c2ccc(F)cc2)c1/C=C/[C@@H](O)C[C@@H](O)CC(=O)[O-].CC(C)c1nc(N(C)S(C)(=O)=O)nc(-c2ccc(F)cc2)c1/C=C/[C@@H](O)C[C@@H](O)CC(=O)[O-].[Ca+2] [ROSUVASTATIN CALCIUM] | 5.8 ×10⁻⁶ cm/s | 4.6 ×10⁻⁶ cm/s | – | – | – | – | – | – | – | 6.6 ×10⁻⁶ cm/s | 14.1 ×10⁻⁶ cm/s | – | – | impermeable | impermeable | impermeable | permeable | 98 µM | 137 pmol/min/cm2 |
| O=C1OC(c2ccc(O)c(S(=O)(=O)[O-])c2)(c2ccc(O)c(S(=O)(=O)[O-])c2)c2c(Br)c(Br)c(Br)c(Br)c21.[Na+].[Na+] [SULFOBROMOPHTHALEIN SODIUM] | – | – | 2.6 | – | 5% | – | 0.03 ×10⁻⁶ cm/s | – | – | 0.9 ×10⁻⁶ cm/s | 1.45 ×10⁻⁶ cm/s | – | 0.34 ×10⁻⁶ cm/s | – | – | – | – | – | – |
| CC[C@H](C)C(=O)O[C@H]1C[C@@H](C)C=C2C=C[C@H](C)[C@H](CC[C@@H]3C[C@@H](O)CC(=O)O3)[C@H]21 [LOVASTATIN] | – | – | – | – | – | – | – | – | – | – | – | – | – | impermeable | impermeable | impermeable | impermeable | – | – |
